Data published in PMC11564564 (Scientific Reports, 2024).
Values after ≈ are worked out from the molar mass of the structure shown.

Columns and labels:
[1] = system: ESBL-producing P. aeruginosa; assay: MIC by serial dilution, ESBL P. aeruginosa; assay type: cell-based; conditions: Pseudomonas aeruginosa, read-out: Minimum inhibitory concentration (MIC), P. aeruginosa
Outline: (§1)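 Bacterial isolates were confirmed ESBL-positive by double disc synergy test. For that test, a 0.5 McFarland suspension was swabbed onto Mueller Hinton agar, and ceftazidime and cefotaxime (30 μg) discs were placed 20 mm from an amoxicillin/clavulanate (30 μg) disc. Plates were incubated at 37 °C for 18-20 h, and an enhanced zone indicated ESBL. Test compounds were dissolved in appropriate solvents, and MIC was determined by serial dilution, three replicates per concentration.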

Solubility in DMSO = assay type: physicochemical
ESBL-producing E. coli = assay: MIC by serial dilution, ESBL E. coli; assay type: cell-based; conditions: Escherichia coli, read-out: Minimum inhibitory concentration (MIC), E. coli
Outline: (§2)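 MIC was set by serial dilution of test compound, with three replicates per concentration. Strains were clinical E. coli, K. pneumoniae and P. aeruginosa isolates, identified biochemically and confirmed as ESBL producers by double disc synergy test (ceftazidime and cefotaxime discs 20 mm from amoxicillin/clavulanate on Mueller Hinton agar, 37 °C, 18–20 h).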

[2] = system: ESBL-producing K. pneumoniae; assay: MIC by serial dilution, ESBL K. pneumoniae; assay type: cell-based; conditions: Klebsiella pneumoniae, read-out: Minimum inhibitory concentration (MIC), K. pneumoniae
Outline: as §1

[3] = system: ESBL-producing strains (E. coli, K. pneumoniae, and P. aeruginosa); assay: MIC, summary across ESBL-producing strains; assay type: cell-based
Outline: as §2

Brine shrimp lethality = conditions: Artemia salina (brine shrimp), in vivo
Outline: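 Artemia salina eggs were hatched for 24 h in aerated, lit salt water (27 g table salt per 3 L). Ten nauplii went into each tube with test compound at 1–200 µg/mL in 300 µL total. After 24 h, survivors were counted under a magnifier and percent mortality calculated. IC50 came from Finney analysis.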

human red blood cells = assay: Hemolytic; assay type: cell-based; conditions: Erythrocyte, 1 h, read-out: IC50, Human RBC's
Outline: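 Blood from a healthy donor was collected in EDTA. RBCs were pelleted at 14,000 rpm for 5 min, and 200 µL of pellet was resuspended in 9.8 mL PBS, pH 7.2. 100 µL suspension plus 100 µL test solution (200–1 µg/mL) were incubated 1 h at 35 °C, then spun at 10,000 rpm for 10 min. Supernatant haemoglobin was read at 540 nm. Triton X-100 and PBS defined 100% and 0% hemolysis.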

tuberculosis = conditions: cited from earlier work

Row | SMILES | MIC [1] [µg/mL] | Solubility in DMSO (Solubility in DMSO) | MIC (ESBL-producing E. coli) [µg/mL] | MIC [2] [µg/mL] | MIC [3] [µg/mL] | IC50 at 24 h (Brine shrimp lethality) [µg/mL] | IC50 (human red blood cells) [µg/mL] | MIC, antituberculosis activity (tuberculosis) [µM]
1 | COc1cc(C=Nc2cccc(O)c2)ccc1O [SB-4, 4-((3-Hydroxyphenylimino)methyl)-2-methoxyphenol] | 125 (≈ 514 µM) | Soluble in DMSO | 125 (≈ 514 µM) | 125 (≈ 514 µM) | 125 (≈ 514 µM) |  |  | 
2 | COc1cc(C=Nc2ccc([N+](=O)[O-])cc2)ccc1O [SB-1, 2-Methoxy-4-((4-nitrophenylimino)methyl)phenol] | 125 (≈ 459 µM) | Soluble in DMSO | 125 (≈ 459 µM) | 125 (≈ 459 µM) | 125 (≈ 459 µM) | 50.5 (≈ 185 µM) | > 200 | 
3 | [H]/N=C(/N)N[C@H]1[C@H](O)[C@@H](O)[C@H](O[C@@H]2O[C@@H](C)[C@](O)(C=O)[C@H]2O[C@@H]2O[C@@H](CO)[C@H](O)[C@@H](O)[C@@H]2NC)[C@@H](N/C(N)=N\[H])[C@@H]1O [streptomycin] |  |  |  |  |  |  |  | 10.7 (≈ 6.22 µg/mL)
4 | COc1cc(C=Nc2ccc(C)cc2Cl)ccc1O [SB-3, 4-((2-Chloro-4-methylphenylimino)methyl)-2-methoxyphenol] | 125 (≈ 453 µM) | Soluble in DMSO | 125 (≈ 453 µM) | 125 (≈ 453 µM) | 125 (≈ 453 µM) |  | > 200 | 
5 | COc1cc(C=Nc2ccc(Cl)cc2Cl)ccc1O [SB-5, 4-((2,4-Dichlorophenylimino)methyl)-2-methoxyphenol] | 125 (≈ 422 µM) | Soluble in DMSO | 125 (≈ 422 µM) | 125 (≈ 422 µM) | 125 (≈ 422 µM) | 45.7 (≈ 154 µM) | > 200 | 
6 | COc1cc(C=Nc2ccccc2Br)ccc1O [SB-2, 4-((2-Bromophenylimino)methyl)-2-methoxyphenol] | 250 (≈ 817 µM) | Soluble in DMSO | 250 (≈ 817 µM) | 250 (≈ 817 µM) | 250 (≈ 817 µM) |  |  | 
